The record followed here is PubChem BioAssay.

Each structure is given as a SMILES string. Active and inactive are the calls of the source.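 How the source made its calls, unless noted: active means inhibition at or above 50% at 10 µM; inactive means inhibition below 50%.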

Assay [1] in a line: inhibitors of TNFa-induced NFkB p65 translocation, primary screen, imaging, HUVEC, MLSMR starter and 10KST1 sets (AID 438;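 active means inhibition above 20% together with a positive visual image hit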;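 further: compound added about 3h40 before a 20 min TNFalpha stimulation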;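 on inhibition: signal is the nuclear over cytoplasmic p65 intensity ratio per well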). To be noted: HUVEC TNFa-induced p65 nuclear translocation; cell count: measured here: nuclei count (cytotoxicity indicator), at 2.08 µM; inhibition: at 2 µM, stronger effect = higher value, 0% TNFa-plus-vehicle, 100% no-TNFa wells.
A short description of assay [2]: reduction of polyQ htt aggregates in cells – imaging, exon1htt(103Q)mCFP cells, high-content imaging, primary screen (AID 483;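 active means visual image review flags a hit and inhibition of aggregation exceeds 20%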;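 further: compound exposure lasted 3 days before fixation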;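 on nuclei count: percent of the per-plate median nuclei count of sample wells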). To be noted: exon1htt(103Q)mCFP cell line, aggregate imaging, at 2 µM; inhibition of aggregation: stronger effect = higher value; nuclei count: measured here: cell count, toxicity.
Assay [3] in a line: endothelial E-selectin expression blockers – imaging, HUVEC, immunofluorescence, MLSMR starter and 10KST1 sets, primary screen (AID 487;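 active means visually confirmed hit in the image check and inhibition above 20%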;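 on inhibition: signal is fraction of cell area covered by stained E-selectin grains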;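 on nuclei count: 100% = median nuclei count of all wells on the same plate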). To be noted: HUVEC TNFalpha-induced E-selectin immunofluorescence imaging, at 2 µM; inhibition: stronger effect = higher value; nuclei count: measured here: cell number, toxicity.
The target in assay [4] is Voltage-gated potassium channel subunit beta-2 (Rattus norvegicus) (UniProt P62483). As to the kind of experiment: inhibitors of rat Kvbeta2 reductase activity – biochemical, NADPH fluorescence, primary screen (AID 622;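 active means fluorescence slope higher than the sample average by over 3 SD, cut at about -0.22 in these data, passing the limit was not always enough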;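 further: slope of raw intensity against log time taken from 70 to 1610 s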). The note with it: recombinant KvBeta, 4-cyanobenzaldehyde reduction, at 10 µM, stronger effect = higher value.
Voltage-gated potassium channel subunit beta-2 (Rattus norvegicus), sequence (P62483 whole entry, looked up): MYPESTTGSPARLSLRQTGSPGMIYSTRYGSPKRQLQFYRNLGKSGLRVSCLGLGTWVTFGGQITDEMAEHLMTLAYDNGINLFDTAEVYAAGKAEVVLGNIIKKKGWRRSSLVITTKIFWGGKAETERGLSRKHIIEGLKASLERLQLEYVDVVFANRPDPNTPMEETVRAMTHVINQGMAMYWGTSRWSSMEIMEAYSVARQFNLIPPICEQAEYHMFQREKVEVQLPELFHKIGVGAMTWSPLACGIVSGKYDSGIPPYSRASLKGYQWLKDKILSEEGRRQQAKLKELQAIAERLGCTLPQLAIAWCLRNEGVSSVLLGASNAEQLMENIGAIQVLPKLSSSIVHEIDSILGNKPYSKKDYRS
For assay [5] the target is unchanged. The assay can be described thus: enhancers of rat Kvbeta2 NADPH turnover – biochemical, NADPH fluorescence, primary screen (AID 623;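 active means NADPH fluorescence slope more negative than the mean of all samples by about 3 SD, 99.7% confidence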;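 further: fluorescence intensity change per second fitted from 20 to 320 s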). The note with it: Recombinant KvBeta, NADPH fluorescence decrease slope, 10 min; at 10 µM; stronger effect = lower value.
The target in assay [6] is Muscarinic acetylcholine receptor M4 (Homo sapiens) (UniProt P08173). The assay can be described thus: M4-linked GIRK flux change, two-sided – cell-based, HEK293 M4/GIRK, thallium flux, BTC-AM, M4 allosteric agonist project, primary screen (AID 625;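 active means fluorescence slope after compound addition differing from the mean of all tested samples at 99.7% confidence, mostly higher but some lower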;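 further: thallium influx through GIRK channels coupled to M4 in HEK293 cells with BTC-AM dye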). To be noted: at 10 µM, actives lie on both sides. In outline: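 Material: M4/GIRK1/GIRK2 stable HEK293 cell line. Medium: pH 7.3 thallium assay buffer. Dosing: single compound concentration, 10 µM final. Schedule: 1 h dye loading, 2 min kinetic read. Measured by: kinetic fluorescence with BTC-AM dye. Read-out: post-addition slope, 15–24 s, of baseline-normalized fluorescence. Benchmarks: carbachol and DMSO controls.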
Muscarinic acetylcholine receptor M4 (Homo sapiens), sequence (P08173 whole entry, looked up): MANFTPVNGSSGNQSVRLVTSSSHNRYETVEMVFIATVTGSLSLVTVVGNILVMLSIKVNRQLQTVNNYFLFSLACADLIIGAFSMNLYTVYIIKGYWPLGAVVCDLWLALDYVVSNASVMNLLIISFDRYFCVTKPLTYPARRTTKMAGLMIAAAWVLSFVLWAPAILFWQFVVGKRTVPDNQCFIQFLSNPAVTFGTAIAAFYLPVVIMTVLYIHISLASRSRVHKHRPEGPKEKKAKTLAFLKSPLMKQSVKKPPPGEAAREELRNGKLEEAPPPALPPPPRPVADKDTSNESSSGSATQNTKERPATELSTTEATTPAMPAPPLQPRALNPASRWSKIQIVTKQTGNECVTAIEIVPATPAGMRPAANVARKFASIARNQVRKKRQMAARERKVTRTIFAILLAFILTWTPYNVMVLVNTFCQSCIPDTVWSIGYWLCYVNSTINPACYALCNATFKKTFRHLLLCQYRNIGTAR

A short description of assay [7]: blockers of RIG-like receptor reporter activation – cell-based, Sendai virus stimulus, luciferase, 10K MLSCN set, TLR/RLR signaling modifier project, primary screen (AID 602276).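 Further: firefly luciferase from ISG56 promoter only with Renilla not read in this screen; 0% = Sendai virus plus DMSO and 100% = medium plus DMSO without virus.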 The note with it: HEK293 RL24 IRF3 luciferase reporter, at 10 µM, stronger effect = higher value. In general terms: Reporter assays use an easily measured gene product as a stand-in for the process of interest.

Assay [8] can be described thus: TLR3 IRF3 reporter activation blockers – cell-based, poly I:C stimulus, luciferase, 10K MLSCN set, primary screen (AID 602277;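 active means inhibition of the reporter signal at or above 50%; inactive means inhibition below 50%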). To be noted: HEK293-TLR3 RL24 IRF3 luciferase reporter, at 10 µM, stronger effect = higher value.

Broadly, the inhibition is the change of the read-out against control, counted positive when it falls. On to `COc1cc(NC(=O)c2cc(-n3cnnc3)ccc2Cl)cc(OC)c1`, for which the cell count in assay [1] stood at 224. In addition, the inhibition in assay [1] was -8.1% (inactive); in assay [3], -46.1% (inactive); in assay [7], 15.2% (inactive); in assay [8] it was 17.9% (inactive). Besides, the inhibition of aggregation in assay [2] was -12.2% (inactive). Besides, the results for the nuclei count in assay [2] and in assay [3] were 97.9% and 95.5%, respectively. In addition, the fluorescence slope in assay [4] was -0.479 (inactive); in assay [6], 0.00479 (inactive). Moreover, the NADPH fluorescence slope in assay [5] was -8.2e-05 (inactive).
`O=C(Nc1cccc(C(=O)N2CCOCC2)c1)c1cccnc1`: the cell count in assay [1] is 282. The inhibition in assay [1] was -15.4% (inactive); in assay [3], -25.3% (inactive); in assay [7], -1.23% (inactive); in assay [8], 0.71% (inactive). Also, the inhibition of aggregation in assay [2] is -7.7% (inactive). The nuclei count in assay [2] turned out to be 106%; in assay [3], 116%. Further, the fluorescence slope in assay [4] is -0.546 (inactive); in assay [6], 0.00393 (inactive). In addition, the NADPH fluorescence slope in assay [5] was -0.000161 (inactive).
As for `O=C(Cn1cnc2c(oc3ccccc32)c1=O)N1CCN(c2ccccc2)CC1`, the cell count in assay [1] came to 648. Besides, the inhibition was 10.8% (inactive) in assay [1], -78% (inactive) in assay [3], 10.1% (inactive) in assay [7] and 17.4% (inactive) in assay [8]. Also, the inhibition of aggregation in assay [2] is 34.2% (inactive). The nuclei count stood at 95% in assay [2] and 84.4% in assay [3]. Moreover, the figures for the fluorescence slope in assay [4] and in assay [6] were -0.493 (inactive) and 0.00654 (inactive), respectively. Besides, the NADPH fluorescence slope in assay [5] is 1.3e-05 (inactive).
For the compound `CCOC(=O)N1CCN(C(=O)C(NS(=O)(=O)c2cccc3nsnc23)c2ccccc2)CC1` (centres undefined), in assay [1], the cell count is 588. In addition, the inhibition in assay [1] was 1.5% (inactive); in assay [3], 51.1% (inactive); in assay [7], 3.16% (inactive); in assay [8], 9.73% (inactive). Further, the inhibition of aggregation in assay [2] was 13.3% (inactive). The nuclei count in assay [2] worked out at 106%; in assay [3] it was 81.6%. Further, the fluorescence slope in assay [4] was -0.599 (inactive); in assay [6], 0.0056 (inactive). For the same compound, the NADPH fluorescence slope in assay [5] was 1.3e-05 (inactive).
In the case of `Cc1ccc(Cn2c(SCC(C)C)nc3c2c(=O)n(C)c(=O)n3C)cc1`, in assay [1], the cell count was determined as 468. For the same compound, the inhibition in assay [1] was -1.3% (inactive); in assay [3], -65.5% (inactive); in assay [7], 16.7% (inactive); in assay [8] it was 14.4% (inactive). Moreover, the inhibition of aggregation in assay [2] was -13.4% (inactive). Also, the nuclei count was 111% in assay [2] and 119% in assay [3]. Moreover, the figures for the fluorescence slope in assay [4] and in assay [6] were -0.468 (inactive) and 0.00373 (inactive), respectively. For the same compound, the NADPH fluorescence slope in assay [5] was -0.000354 (inactive).
`O=C(NCCN1CCCC1)C1COc2ccccc2O1` (centres undefined): the cell count in assay [1] turned out to be 511. Moreover, the inhibition in assay [1] is -0.5% (inactive); in assay [3], -28.7% (inactive); in assay [7], 1.21% (inactive); in assay [8], 11.8% (inactive). Further, the inhibition of aggregation in assay [2] is -4.3% (inactive). Further, the nuclei count was determined as 73.8% in assay [2] and 100% in assay [3]. Moreover, the fluorescence slope in assay [4] was -0.587 (inactive); in assay [6] it was 0.0064 (inactive). The NADPH fluorescence slope in assay [5] is -3.1e-05 (inactive).
Take `CCCc1[nH]nc2c1C(c1cccc(OC(=O)c3ccco3)c1)C(C#N)=C(N)O2` (centres undefined): the cell count in assay [1] came out at 687. For the same compound, the inhibition in assay [1] was -27.1% (inactive); in assay [3] it was 35.2% (inactive); in assay [7], 9.57% (inactive); in assay [8], 18% (inactive). In addition, the inhibition of aggregation in assay [2] was -11.9% (inactive). Besides, the results for the nuclei count in assay [2] and in assay [3] were 105% and 96.7%, respectively. Also, the fluorescence slope in assay [4] was -0.471 (inactive); in assay [6], 0.00951 (inactive). Also, the NADPH fluorescence slope in assay [5] is -8.2e-06 (inactive).
With `CC(C)Oc1ccc(C2C(C(=O)c3ccco3)=C(O)C(=O)N2CCCN(C)C)cc1` (centres undefined), in assay [1], the cell count stood at 694. In addition, the inhibition in assay [1] is -5.2% (inactive); in assay [3], -16.4% (inactive); in assay [7], 13.1% (inactive); in assay [8] it was 8.15% (inactive). In addition, in assay [2], the inhibition of aggregation is 17.7% (inactive). Moreover, the nuclei count in assay [2] is 80.9%; in assay [3], 112%. Further, the results for the fluorescence slope in assay [4] and in assay [6] were -0.476 (inactive) and 0.00376 (inactive), respectively. For the same compound, the NADPH fluorescence slope in assay [5] was -0.000237 (inactive).
In the case of `CC(C)CNC(=O)c1ccccc1NC(=O)CN(c1ccc2c(c1)OCCO2)S(C)(=O)=O`, the cell count in assay [1] was 330. The inhibition is 6% (inactive) in assay [1], -0.7% (inactive) in assay [3], 0.301% (inactive) in assay [7] and 0.167% (inactive) in assay [8]. The inhibition of aggregation in assay [2] is -12.9% (inactive). The results for the nuclei count in assay [2] and in assay [3] were 97.5% and 105%, respectively. The fluorescence slope in assay [4] is -0.574 (inactive); in assay [6] it was 0.00389 (inactive). The NADPH fluorescence slope in assay [5] was 2.6e-05 (inactive).
In the case of `CCOC(=O)CCC(=O)c1c(C)oc2ccc(OC)cc12`, in assay [1], the cell count was 447. In addition, the inhibition in assay [1] is -6.3% (inactive); in assay [3], 46.7% (inactive); in assay [7], -14.6% (inactive); in assay [8], -30.6% (inactive). Moreover, the inhibition of aggregation in assay [2] was 4.8% (inactive). In addition, the results for the nuclei count in assay [2] and in assay [3] were 98.5% and 118%, respectively. Further, the figures for the fluorescence slope in assay [4] and in assay [6] were -0.583 (inactive) and 0.00919 (inactive), respectively. For the same compound, the NADPH fluorescence slope in assay [5] was 4e-05 (inactive).
Regarding `Cn1c(CN2CCOCC2)nc2cc(NC(=O)c3ccccc3Cl)ccc21`, in assay [1], the cell count turned out to be 463. Further, the inhibition was 7.9% (inactive) in assay [1], -19.9% (inactive) in assay [3], 8.55% (inactive) in assay [7] and 2.36% (inactive) in assay [8]. Moreover, the inhibition of aggregation in assay [2] is -4.3% (inactive). Also, the results for the nuclei count in assay [2] and in assay [3] were 102% and 113%, respectively. Also, the fluorescence slope in assay [4] was -0.588 (inactive); in assay [6], 0.00633 (inactive). Besides, the NADPH fluorescence slope in assay [5] was -2.3e-05 (inactive).
For `O=C(NCC1COCCO1)C1CCN(S(=O)(=O)c2ccccc2)CC1` (centres undefined), the cell count in assay [1] amounted to 621. The inhibition in assay [1] is -9.6% (inactive); in assay [3], -28.6% (inactive); in assay [7] it was 12% (inactive); in assay [8] it was 0.992% (inactive). In addition, the inhibition of aggregation in assay [2] was -7.6% (inactive). In addition, the nuclei count in assay [2] was 111%; in assay [3] it was 112%. For the same compound, the fluorescence slope was -0.557 (inactive) in assay [4] and 0.0061 (inactive) in assay [6]. The NADPH fluorescence slope in assay [5] is 3.3e-05 (inactive).
Consider `CCCN(CCC)C(=O)CSc1nc2ccccc2c(=O)n1C1CCCC1`, for which the cell count in assay [1] turned out to be 475. The inhibition is 3% (inactive) in assay [1], -7.5% (inactive) in assay [3], 15.9% (inactive) in assay [7] and 10.1% (inactive) in assay [8]. Also, the inhibition of aggregation in assay [2] is -13.4% (inactive). The nuclei count in assay [2] amounted to 93.4%; in assay [3] it was 117%. The values for the fluorescence slope in assay [4] and in assay [6] were -0.452 (inactive) and 0.00476 (inactive), respectively. Further, the NADPH fluorescence slope in assay [5] was -1.1e-05 (inactive).
Turning to `CCOC(=O)c1ccccc1NC(=O)CSc1nc2c(c(=O)n(C)c(=O)n2C)n1C`, the cell count in assay [1] amounted to 718. The inhibition is -6.2% (inactive) in assay [1], 12.3% (inactive) in assay [3], 18.4% (inactive) in assay [7] and 25% (inactive) in assay [8]. Further, in assay [2], the inhibition of aggregation is -10.4% (inactive). The nuclei count stood at 107% in assay [2] and 102% in assay [3]. The fluorescence slope was -0.444 (inactive) in assay [4] and 0.00588 (inactive) in assay [6]. Further, the NADPH fluorescence slope in assay [5] is 3e-05 (inactive).
